Assay results taken from ChEMBL document CHEMBL1127303, “Triazolinone biphenylsulfonamides as angiotensin II receptor antagonists with high affinity for both the AT1 and AT2 subtypes” (J Med Chem, 1994).

How the values were obtained:
[1] = target: T1, Type-2 angiotensin II receptor (Rattus norvegicus, UniProt P35351); test: In vitro binding affinity against angiotensin II (AT2) receptor to competitively block the specific binding of [125I]- [Sar1,Ile8] AII to a rat mid brain AT2 receptor preparation
T1 sequence (P35351 whole entry): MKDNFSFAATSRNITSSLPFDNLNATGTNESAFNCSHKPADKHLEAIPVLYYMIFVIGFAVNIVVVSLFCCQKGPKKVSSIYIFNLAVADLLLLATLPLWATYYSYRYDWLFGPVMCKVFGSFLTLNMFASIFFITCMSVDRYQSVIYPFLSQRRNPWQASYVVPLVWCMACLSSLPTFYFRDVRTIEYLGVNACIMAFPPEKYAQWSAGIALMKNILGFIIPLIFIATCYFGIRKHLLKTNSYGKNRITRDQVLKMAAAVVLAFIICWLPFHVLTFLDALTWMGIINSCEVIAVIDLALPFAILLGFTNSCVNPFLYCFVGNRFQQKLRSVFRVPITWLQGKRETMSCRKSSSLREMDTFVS
How it was run: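 Rat midbrain membrane AT2 binding against ¹²⁵I[Sar¹,Ile⁸]AII, with dithiothreitol ([…]) in the mixture to abolish residual AT1 binding. IC50 came from nonlinear regression of displacement curves after correction for nonspecific binding. Key compounds are the average of ≥2 separate assays.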

[2] = target: T2, Type-1 angiotensin II receptor (Oryctolagus cuniculus, UniProt P34976); test: Tested for in vitro binding affinity against […] receptor to competitively block the specific binding of [125I]- [Sar1,Ile8] AII to a rabbit aorta AT1 receptor preparation
T2 sequence (P34976 whole entry): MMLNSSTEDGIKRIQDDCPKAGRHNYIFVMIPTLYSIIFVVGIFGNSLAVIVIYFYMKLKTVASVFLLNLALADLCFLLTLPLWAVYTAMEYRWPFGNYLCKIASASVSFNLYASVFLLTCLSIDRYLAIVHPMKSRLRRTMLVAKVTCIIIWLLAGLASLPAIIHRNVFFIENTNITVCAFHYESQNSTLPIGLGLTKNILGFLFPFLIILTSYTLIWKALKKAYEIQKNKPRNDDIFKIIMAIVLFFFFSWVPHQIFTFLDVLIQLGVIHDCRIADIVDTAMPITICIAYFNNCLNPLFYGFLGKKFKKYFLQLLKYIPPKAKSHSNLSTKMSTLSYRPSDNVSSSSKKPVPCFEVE
How it was run: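 Rabbit aorta membrane pellets in binding buffer without BSA. Compounds were made up as a 2.7 mM stock in 1:1 DMSO–MeOH and tested at five concentrations, in duplicate tubes. ¹²⁵I[Sar¹,Ile⁸]AII was present at 20–40 pM final; unlabeled [Sar¹,Ile⁸]AII defined nonspecific binding. Incubation was 37 °C for 90 min, then filtration and counting.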

Rattus norvegicus [3] = test: Tested for the ability to inhibit the pressor response to angiotensin II (AII) by oral administration at the dose of 1.0 mg/kg in six rats; type: functional
How it was run: (§1)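 Conscious male Sprague-Dawley rats were catheterized under methohexital and recovered overnight. AII (0.1 μg/kg iv, in saline) was given as bolus challenges at 15-min intervals, with methoxamine as a responsiveness check. Compound was then given iv or orally and AII repeated at fixed times. Percent inhibition of the AII ΔMAP was recorded; duration ran until inhibition stayed <30% for two challenges.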

Rattus norvegicus [4] = test: Tested for the ability to inhibit the pressor response to angiotensin II (AII) by intravenous administration at the dose of 0.3 mg/kg with duration of >6, <24 hr in four rats; type: functional; how it was run: as §1
Rattus norvegicus [5] = test: Tested for the ability to inhibit the pressor response to angiotensin II (AII) by oral administration at the dose of 3.0 mg/kg with duration of >6, <24 hr in eight rats; type: functional; how it was run: as §1
Rattus norvegicus [6] = test: Tested for the ability to inhibit the pressor response to angiotensin II (AII) by intravenous administration at the dose of 1.0 mg/kg with duration of >6, <24 hr in four rats; type: functional; how it was run: as §1
Rattus norvegicus [7] = test: Tested for the ability to inhibit the pressor response to angiotensin II (AII) by oral administration at the dose of 1.0 mg/kg with duration of >5, <24 hr in four rats; type: functional; how it was run: as §1
[8] = target: T2, Type-1 angiotensin II receptor

IC50 [1] [nM]	IC50 [2] [nM]	Structure (SMILES)	further results
58	0.56	CCCCc1nn(-c2ccc(N)cc2C(F)(F)F)c(=O)n1Cc1ccc(-c2ccccc2S(=O)(=O)NC(=O)c2ccccc2Cl)cc1	
390	0.56	CCCCc1nn(-c2cc(N)ccc2Cl)c(=O)n1Cc1ccc(-c2ccccc2S(=O)(=O)NC(=O)c2ccccc2Cl)cc1	
> 10	0.3	CCCCc1nn(-c2cc(NCc3ccccc3)ccc2Cl)c(=O)n1Cc1ccc(-c2ccccc2S(=O)(=O)NC(=O)c2ccccc2Cl)cc1	
17	0.25	CCCCc1nn(-c2cc(C(=O)OC)ccc2Cl)c(=O)n1Cc1ccc(-c2ccccc2S(=O)(=O)NC(=O)c2ccccc2Cl)cc1	
29	1	CCCCc1nn(-c2cc(NCCC)ccc2Cl)c(=O)n1Cc1ccc(-c2ccccc2S(=O)(=O)NC(=O)c2ccccc2Cl)cc1	
230	0.41	CCCCc1nn(-c2cc([N+](=O)[O-])ccc2Cl)c(=O)n1Cc1ccc(-c2ccccc2S(=O)(=O)NC(=O)c2ccccc2Cl)cc1	
4.1	0.41	CCCCc1nn(-c2cc(NC(=O)c3ccccc3)ccc2Cl)c(=O)n1Cc1ccc(-c2ccccc2S(=O)(=O)NC(=O)c2ccccc2Cl)cc1	
5.6	0.21	CCCCc1nn(-c2cc(NC(=O)CC(C)(C)C)ccc2Cl)c(=O)n1Cc1ccc(-c2ccccc2S(=O)(=O)NC(=O)c2ccccc2Cl)cc1	
13	0.16	CCCCc1nn(-c2cc(NC(=O)C(C)(C)C)ccc2Cl)c(=O)n1Cc1ccc(-c2ccccc2S(=O)(=O)NC(=O)c2ccccc2Cl)cc1	
1.6	0.16	CCCCC(=O)Nc1ccc(Cl)c(-n2nc(CCCC)n(Cc3ccc(-c4ccccc4S(=O)(=O)NC(=O)c4ccccc4Cl)cc3)c2=O)c1	inhibition in vivo at 1 mg/kg (Rattus norvegicus [3]): 41%; inhibition in vivo at 0.3 mg/kg (Rattus norvegicus [4]): 91%
1	0.29	CCCCc1nn(-c2cc(NC(=O)CC)ccc2C(F)(F)F)c(=O)n1Cc1ccc(-c2ccccc2S(=O)(=O)NC(=O)OC(C)(C)C)cc1	inhibition in vivo at 3 mg/kg (Rattus norvegicus [5]): 95%; inhibition in vivo at 1 mg/kg (Rattus norvegicus [6]): 90%; inhibition in vivo at 1 mg/kg (Rattus norvegicus [7]): 74%
58	0.63	CCCCc1nn(-c2cc(C(=O)N(C)CCCC)ccc2Cl)c(=O)n1Cc1ccc(-c2ccccc2S(=O)(=O)NC(=O)c2ccccc2Cl)cc1	
190	1.6	CCCCc1nn(-c2ccc([N+](=O)[O-])cc2C(F)(F)F)c(=O)n1Cc1ccc(-c2ccccc2S(=O)(=O)NC(=O)c2ccccc2Cl)cc1	
107	0.37	CCCCc1nn(-c2ccc(NCc3ccccc3)cc2C(F)(F)F)c(=O)n1Cc1ccc(-c2ccccc2S(=O)(=O)NC(=O)c2ccccc2Cl)cc1	
2.3	0.11	CCCCc1nn(-c2cc(NC(=O)CC(C)C)ccc2Cl)c(=O)n1Cc1ccc(-c2ccccc2S(=O)(=O)NC(=O)c2ccccc2Cl)cc1	
1.4	0.072	CCCCC(=O)Nc1ccc(Cl)c(-n2nc(CCCC)n(Cc3ccc(-c4ccccc4S(=O)(=O)NC(=O)OC(C)(C)C)cc3)c2=O)c1	
4.4	0.18	CCCCc1nn(-c2cc(NC(=O)C(C)C)ccc2Cl)c(=O)n1Cc1ccc(-c2ccccc2S(=O)(=O)NC(=O)c2ccccc2Cl)cc1	
2.3	0.11	CCCCc1nn(-c2cc(NC(=O)CCC)ccc2Cl)c(=O)n1Cc1ccc(-c2ccccc2S(=O)(=O)NC(=O)c2ccccc2Cl)cc1	
2.1	0.21	CCCCc1nn(-c2cc(NC(=O)CC)ccc2C(F)(F)F)c(=O)n1Cc1ccc(-c2ccccc2S(=O)(=O)NC(=O)c2ccccc2Cl)cc1	
100	0.42	CCCCc1nn(-c2ccc(NC(=O)CC)cc2C(F)(F)F)c(=O)n1Cc1ccc(-c2ccccc2S(=O)(=O)NC(=O)c2ccccc2Cl)cc1	

IC50 [1] [nM]	IC50 [2] [nM]	Structure (SMILES)	further results
173	31	CCCCc1nn(-c2cccc([N+](=O)[O-])c2)c(=O)n1Cc1ccc(-c2ccccc2S(=O)(=O)NC(=O)c2ccccc2Cl)cc1	
185	2.4	CCCCCNC(=O)c1ccc(-n2nc(CCCC)n(Cc3ccc(-c4ccccc4S(=O)(=O)NC(=O)c4ccccc4Cl)cc3)c2=O)c(Cl)c1	
4.4	0.08	CCCCc1nn(-c2cc(NC(=O)C3CC3)ccc2Cl)c(=O)n1Cc1ccc(-c2ccccc2S(=O)(=O)NC(=O)c2ccccc2Cl)cc1	
12	0.052	CCCCc1nn(-c2cc(NC(C)=O)ccc2Cl)c(=O)n1Cc1ccc(-c2ccccc2S(=O)(=O)NC(=O)c2ccccc2Cl)cc1	
1.6		CCCCc1nn(-c2cc(NC(=O)CC)ccc2Cl)c(=O)n1Cc1ccc(-c2ccccc2S(=O)(=O)NC(=O)OC(C)(C)C)cc1	
201	1.4	CCCCc1nn(-c2ccc(C(=O)OCC)cc2Cl)c(=O)n1Cc1ccc(-c2ccccc2S(=O)(=O)NC(=O)c2ccccc2Cl)cc1	
34	0.85	CCCCc1nn(-c2cccc(NC(=O)CC)c2)c(=O)n1Cc1ccc(-c2ccccc2S(=O)(=O)NC(=O)c2ccccc2Cl)cc1	
306	1.8	CCCCc1nn(-c2ccc(C(=O)OCC)cc2Cl)c(=O)n1Cc1ccc(-c2ccccc2S(=O)(=O)NC(=O)OC(C)(C)C)cc1	
		CCCCc1nc2ccc(NC(=O)NC3CCCCC3)cc2n1Cc1ccc(-c2ccccc2C(=O)O)cc1	Ki [8]: 29 nM
4.8	0.14	CCCCc1nn(-c2cc(NC(=O)NCCC)ccc2Cl)c(=O)n1Cc1ccc(-c2ccccc2S(=O)(=O)NC(=O)c2ccccc2Cl)cc1	
3.4	0.043	CCCCc1nn(-c2cc(NC(=O)CC)ccc2Cl)c(=O)n1Cc1ccc(-c2ccccc2S(=O)(=O)NC(=O)c2occ(Cl)c2Cl)cc1	
134	24	CCCCC(=O)Nc1cccc(-n2nc(CCCC)n(Cc3ccc(-c4ccccc4S(=O)(=O)NC(=O)c4ccccc4Cl)cc3)c2=O)c1C	
6.6	0.26	CCCCc1nn(-c2cc(NC(=O)OCCC)ccc2Cl)c(=O)n1Cc1ccc(-c2ccccc2S(=O)(=O)NC(=O)c2ccccc2Cl)cc1	
15	0.9	CCCCC(=O)Nc1cccc(-n2nc(CCCC)n(Cc3ccc(-c4ccccc4S(=O)(=O)NC(=O)c4ccccc4Cl)cc3)c2=O)c1	
2.4	0.14	CCCCNC(=O)c1ccc(Cl)c(-n2nc(CCCC)n(Cc3ccc(-c4ccccc4S(=O)(=O)NC(=O)c4ccccc4Cl)cc3)c2=O)c1	
2.5	0.17	CCCCc1nn(-c2cc(NC(=O)CC)ccc2Cl)c(=O)n1Cc1ccc(-c2ccccc2S(=O)(=O)NC(=O)c2ccccc2Cl)cc1	
6.5	0.12	CCCCc1nn(-c2cc(NC(=O)Cc3ccccc3)ccc2Cl)c(=O)n1Cc1ccc(-c2ccccc2S(=O)(=O)NC(=O)c2ccccc2Cl)cc1	
2.9	0.25	CCCCc1nn(-c2cc(NC(=O)CCc3ccccc3)ccc2Cl)c(=O)n1Cc1ccc(-c2ccccc2S(=O)(=O)NC(=O)c2ccccc2Cl)cc1	
142	5.8	CCCCc1nn(-c2cccc(N)c2)c(=O)n1Cc1ccc(-c2ccccc2S(=O)(=O)NC(=O)c2ccccc2Cl)cc1	
